# SF1 activator = activators of human nuclear receptor SF-1; AID 522; Q13285; CHO-K1 Gal4-SF-1 LBD luciferase reporter; % increase over DMSO SF-1-specific signal; 1.9% of 65,000 active; activation, % at 10 µM;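 active = activation above the mean activation of all tested compounds plus 3 SD, cut at about 50% in these data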
# Target sequence (Q13285 whole entry, looked up, the tested form may be a part): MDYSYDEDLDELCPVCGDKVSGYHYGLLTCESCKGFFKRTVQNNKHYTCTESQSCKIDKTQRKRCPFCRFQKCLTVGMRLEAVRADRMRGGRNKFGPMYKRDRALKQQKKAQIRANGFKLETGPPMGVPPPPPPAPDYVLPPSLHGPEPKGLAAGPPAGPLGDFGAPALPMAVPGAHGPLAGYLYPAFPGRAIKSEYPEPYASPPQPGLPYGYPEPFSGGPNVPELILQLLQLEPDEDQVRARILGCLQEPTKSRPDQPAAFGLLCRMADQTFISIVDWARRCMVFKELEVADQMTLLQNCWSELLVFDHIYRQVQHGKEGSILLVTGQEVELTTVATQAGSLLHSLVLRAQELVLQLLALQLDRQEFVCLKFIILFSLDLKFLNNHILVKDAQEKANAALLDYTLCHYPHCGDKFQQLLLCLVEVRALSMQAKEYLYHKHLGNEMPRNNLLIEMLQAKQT
#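 System: CHO-K1 cells with Gal4–hSF-1 LBD chimera plus Gal4-driven luciferase; quantity: 4,000 CHO-K1 cells per well; compound: one dose, 10 µM compound, 1% DMSO; times: 20 h compound treatment, 37 °C; measured by: SteadyLite luciferase luminescence; read-out: percent activation versus DMSO; benchmarks: DMSO and mock-transfected background; replicates: one test per compound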
# Jurkat viability = cytotoxicity toward Jurkat cells; Jurkat E6.1 viability, ATP luminescence, 48 h; inhibition, % at 4 µM; 1.2% of 56,000 active; AID 463;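 active = inhibition above the mean inhibition of all tested compounds plus 3 SD, cut at about 28% in these data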
# HEK293 NFkB inh = inhibitors of the PMA/ionomycin-induced NF-kB reporter in HEK293 cells; HEK-293 NF-kB luciferase reporter, luminescence; inhibition, % at 3 µM; 0.21% of 62,000 active;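 active = inhibition above the mean of all tested compounds plus 3 SD, cut at about 40% in these data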;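 note: 0% = stimulated DMSO wells and 100% = 10 µM reference inhibitor 5653914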
#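 Reagent: PMA plus ionomycin mix as NF-kB-activating stimulus. Assay system: NF-kB luciferase reporter HEK-293 cells. Technique: luminescence from luciferase substrate reagent. Incubation: 1 h compound pre-incubation, 16 h PMA/ionomycin at 37 °C. Benchmarks: DMSO only as uninhibited control, 10 µM reference inhibitor as full inhibition. Repeats: tested once.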
# RORA act = activators of human nuclear receptor RORA; CHO-K1 Gal4-RORA LBD luciferase reporter, luminescence; percent increase over mock-subtracted basal signal; activation, % at 10 µM; 1.5% of 65,000 active; AID 560;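 active = activation above the mean of all tested compounds plus 3 SD, cut at about 49% in these data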;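 note: 0% = DMSO-treated RORA cells and 100% = added signal equal to DMSO minus mock-transfected cells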
# MT1-MMP txn act = activates MT1-MMP transcription | 0.16% of 86,000 active | activation factor at 10 µM | HT1080 MT1-MMP promoter luciferase reporter, luminescence, overnight; hits give high values;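 active = activation factor of at least 2 for MT1-MMP transcription at 10 µM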
# * hit, by the source's call; / = no result given. An excerpt weighted towards active compounds, which were near 2.9% of everything screened.
SMILES,SF1 activator,Jurkat viability,HEK293 NFkB inh,RORA act,MT1-MMP txn act
CCN(CC)CCCN1C(=O)C(=O)/C(=C(/O)c2ccc3c(c2)CC(C)O3)C1c1cccnc1 (stereo not drawn),-1,/,/,15,1.1
O=C(NCc1cccnc1)c1ccc(NC(=O)c2ccco2)cc1,/,/,/,/,1.1
CCOC(=O)Nc1ccc2c(c1)Nc1ccccc1S2,1,12,6,53*,1.1
Cc1cc2ccccc2c(=O)n1CC(=O)NCc1ccco1,/,/,/,/,1.1
Cc1cc(OCC(=O)N2CCCC2)ccc1Cl,51*,-3,-15,18,1.3
CN(C)CCCNC(=O)/C(=N\O)c1ccccc1,/,/,/,/,1.1
Cc1ccc(SCc2c(C#N)c3ccccc3n2C)cc1,-14,/,/,-6,1.1
COc1ccc(NC(=O)c2ccccc2NC(=O)COc2ccccc2)cc1,/,/,/,/,1
O=C(Cn1c(-c2ccccc2)noc1=O)Nc1ccc(N2CCCCCC2)cc1,-23,2,10,-17,1.2
Nc1nc(CSCCO)nc(Nc2ccccc2)n1,/,/,/,/,1.2
CN1CCN(Cc2ccc(OCc3ccccc3)cc2)CC1,17,-2,-21,22,1.5
CCC(C)c1ccc(NC(=O)c2cccnc2)cc1 (stereo not drawn),112*,-2,-18,93*,1.5
O=C(CCn1c(=S)[nH]c2cc3c(cc2c1=O)OCO3)NCCN1CCCC1,8,/,13,8,1
Cc1onc(-c2ccccc2)c1C(=O)N1CCCN(C(=O)c2c(-c3ccccc3)noc2C)CC1,-1,-2,11,-4,1
Nc1nnnn1/N=C/C(Br)=C/c1ccccc1,-96,84*,10,-77,1.6
O=C(NC1CCCCCC1)c1cccs1,-2,-1,2,24,1.3
CCCCCOc1ccc(C(=O)NC(C(=O)O)C(C)C)cc1 (stereo not drawn),1,-3,14,10,1.2
Cc1nc(N)sc1-c1csc(Nc2ccccn2)n1,31,-1,-2,57*,1.4
COc1ccc(-c2ncc3ccccn23)cc1,53*,-5,-16,21,1.2
CCOC(=O)CC(=O)CSc1nc2c(cc1C#N)CCCCC2,59*,/,/,19,1.5
CC1=CC(C)(C)Nc2ccc(OC(=O)c3ccco3)cc21,-15,58*,45*,-11,0.2
Cn1c(=O)cc(OCCCC(=O)NCc2ccccn2)c2ccccc21,10,-7,9,1,1.1
CCOc1ccccc1-c1nc(-c2ccc(C)nc2OC)no1,58*,/,-34,36,1.2
CCn1c(SCC(=O)c2ccc(OC)cc2)nnc1C(C)NC(=O)c1ccc(OC)cc1 (stereo not drawn),2,3,6,-14,1.1
CC(C)OC(=O)CSc1nnnn1-c1ccc2c(c1)OCCO2,69*,-2,-2,54*,1.5
SMILES,SF1 activator,Jurkat viability,HEK293 NFkB inh,RORA act,MT1-MMP txn act
Cc1nn(-c2nc3ccccc3s2)c(N)c1Sc1ccc(F)cc1,63*,6,15,26,1.9
Oc1ccc(N=Cc2ccc(O)c(O)c2)cc1,13,34*,11,18,1.4
O=C(Nc1ccc(N2CCCC2)c(Cl)c1)c1cccnc1,/,/,/,/,1.8
Nc1c(C(=O)NCc2ccco2)nnn1-c1ccccc1,55*,9,1,9,1.5
O=C(O)c1ccccc1COc1ccccc1Cl,-11,6,29,-13,1.1
Cc1nc2ccc(Cl)cc2nc(C)/c1=N\O,52*,7,-28,35,1.4
Cc1csc(NC(=O)c2cccs2)n1,53*,-11,-31,18,1.3
CC1=CC(C)(C)Nc2ccc(OC(=O)CN3C(=O)CCC3=O)cc21,-14,-3,40*,-15,/
CCOC(=O)c1c(C)sc2c1N(C(=O)CN1CCOCC1)c1cc(Cl)ccc1S2,/,/,/,/,1
CCN(CC)c1ccc(NC(=O)C2CC3CCC2C3)cc1 (stereo not drawn),50,-3,-4,55*,1.7
Cc1nn(C)c(C)c1/C=C/C(=O)c1cccs1,/,/,/,/,1.8
O=C(COC(=O)c1ccccc1)Nc1ccccc1N1CCOCC1,/,/,/,/,1
CCCCOC1(c2ccccc2)NC(=S)NN=C1c1ccccc1 (stereo not drawn),/,/,/,/,1.1
O=C1CCCN1c1cccc(Br)c1,/,/,/,/,1
COc1ccccc1-n1cnc(N)c1C(=O)c1ccccc1,21,36*,12,9,1.1
CSc1cccc(NC(=O)CSc2nc3ccccc3o2)c1,13,-2,6,6,1.3
O=C(Nc1ccc2c(c1)OCO2)c1ccc(Br)s1,49,-4,-39,69*,/
COc1ccccc1C(=O)NCC1CCN(c2ccc(S(=O)(=O)N3CCOCC3)cc2)CC1,/,/,/,/,1.2
CCCc1cc2c(=O)c(-c3ccc4c(c3)OCCO4)coc2cc1OC(=O)c1ccco1,/,/,/,/,1.3
COCC(=O)Nc1ccccc1C(=O)Nc1ccc(OC)cc1,59*,-4,5,19,1.2
CCN(CC(N)=O)S(=O)(=O)c1ccc(Br)cc1,-4,1,18,-26,1.1
NC(=O)c1ccc(NC(=O)c2ccc(CN3CCOCC3)cc2)cc1,/,/,/,/,1.4
Cc1ccc2c(c1)N1C(=O)c3ccccc3C1C1=C(CC(C)(C)CC1=O)N2 (stereo not drawn),/,/,/,/,1
CCOC(=O)Nc1cc(=O)c2ccccc2o1,2,90*,12,11,1.1
Fc1cccc(Nc2ncnc3c2cnn3-c2ccccc2)c1,57*,10,-10,102*,1.3
SMILES,SF1 activator,Jurkat viability,HEK293 NFkB inh,RORA act,MT1-MMP txn act
Fc1ccc(NCc2cn3ccccc3n2)cc1,47,-1,-6,20,1.5
Cn1nnnc1SCC(=O)Nc1ccc(Oc2ccc(Cl)cc2)cc1,-11,51*,4,-13,1.1
COc1ccc(N=CC2=C(O)CC(C)(C)CC2=O)cc1,87*,-3,4,45,1.3
Cn1c(SCc2ccccc2)nnc1-c1ccc2c(c1)OCO2,36,3,10,55*,1.4
Cc1ccc(C2/C(=C(/O)c3cnn(-c4ccccc4)c3C)C(=O)C(=O)N2CCN2CCOCC2)o1 (stereo not drawn),54*,/,/,22,1.2
CCCc1nc(-c2ccc(-c3ccc(F)cc3)cc2)no1,53*,2,6,18,1.4
COCCCn1c(SCC(=O)Nc2ccc(C(C)=O)cc2)nc2ccccc2c1=O,19,2,2,38,1.7

# Screening data as filed in PubChem.
